Laboratory results published in ChEMBL document CHEMBL4014276, “Diphenylurea derivatives for combating methicillin- and vancomycin-resistant Staphylococcus aureus” (Eur J Med Chem, 2017).
Converted amounts (≈) assume the structure as drawn. The source made the active and inactive calls. The calls are words filed in the database; no cut-off is given here.

Assays:
Staphylococcus aureus [1] = experiment: Antibacterial activity against Staphylococcus aureus RN4220 NRS107 clinical isolate after 20 hrs by broth microdilution method; type: functional; conditions: RN4220 NRS107, 20 h
Outline: (§1)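 CLSI broth microdilution in cation-adjusted Mueller Hinton broth; compounds serially diluted, triplicate samples; 37 °C, 20 h. MIC read visually as lowest concentration with no visible growth; mean of triplicate determinations reported.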

Staphylococcus aureus [2] = experiment: Bactericidal activity against Staphylococcus aureus RN4220 NRS107 clinical isolate after 18 hrs by broth microdilution method; type: functional; conditions: RN4220 NRS107, 18 h
Outline: (§2)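 From MIC wells without visible growth, 5 uL spotted onto Tryptic soy agar, incubated 37 °C for at least 18 h; MBC taken as lowest concentration giving 99.9% growth inhibition.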

Staphylococcus aureus [3] = experiment: Antibacterial activity against methicillin-resistant Staphylococcus aureus USA400 NRS123 clinical isolate after 20 hrs by broth microdilution method; type: functional; conditions: USA400 NRS123, 20 h; outline: as §1
Staphylococcus aureus [4] = experiment: Bactericidal activity against methicillin-resistant Staphylococcus aureus USA400 NRS123 clinical isolate after 18 hrs by broth microdilution method; type: functional; conditions: USA400 NRS123, 18 h; outline: as §2
Staphylococcus aureus [5] = experiment: Antibacterial activity against methicillin-resistant Staphylococcus aureus USA100 NRS382 clinical isolate after 20 hrs by broth microdilution method; type: functional; conditions: USA100 NRS382, 20 h; outline: as §1
Staphylococcus aureus [6] = experiment: Antibacterial activity against methicillin-resistant Staphylococcus aureus USA200 NRS383 clinical isolate after 20 hrs by broth microdilution method; type: functional; conditions: USA200 NRS383, 20 h; outline: as §1
Staphylococcus aureus [7] = experiment: Bactericidal activity against methicillin-resistant Staphylococcus aureus USA200 NRS383 clinical isolate after 18 hrs by broth microdilution method; type: functional; conditions: USA200 NRS383, 18 h; outline: as §2
Staphylococcus aureus [8] = experiment: Antibacterial activity against methicillin-resistant Staphylococcus aureus USA300 NRS384 clinical isolate after 20 hrs by broth microdilution method; type: functional; conditions: USA300 NRS384, 20 h; outline: as §1
Staphylococcus aureus [9] = experiment: Bactericidal activity against methicillin-resistant Staphylococcus aureus USA300 NRS384 clinical isolate after 18 hrs by broth microdilution method; type: functional; conditions: USA300 NRS384, 18 h; outline: as §2
Staphylococcus aureus [10] = experiment: Bactericidal activity against vancomycin-resistant Staphylococcus aureus VRSA4 after 18 hrs by broth microdilution method; type: functional; conditions: VRSA4, 18 h; outline: as §2
Staphylococcus aureus [11] = experiment: Antibacterial activity against vancomycin-resistant Staphylococcus aureus VRSA10 after 20 hrs by broth microdilution method; type: functional; conditions: VRSA10, 20 h; outline: as §1
Staphylococcus aureus [12] = experiment: Bactericidal activity against vancomycin-resistant Staphylococcus aureus VRSA10 after 18 hrs by broth microdilution method; type: functional; conditions: VRSA10, 18 h; outline: as §2
[13] = Intrinsic clearance in human liver microsomes in presence of NADPH by LC-MS/MS method; type: ADME, microsome; conditions: read-out: CLH
[14] = Half life in human liver microsomes in presence of NADPH by LC-MS/MS method; type: ADME, microsome
[15] = Half life in human liver microsomes in absence of NADPH by LC-MS/MS method; type: ADME, microsome
Staphylococcus aureus [16] = experiment: Bactericidal activity against methicillin-resistant Staphylococcus aureus USA400 assessed as time required to reduce log10CFU of bacterial load at 4 times MIC by time kill assay; type: functional
HaCaT = experiment: Cytotoxicity against human HaCaT cells up to 64 ug/ml after 2 hrs by MTS assay; type: cell-based
Outline: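 Keratinocytes grown in DMEM with 10% FBS at 37 °C, 5% CO2; exposed in triplicate to 8, 16, 32 and 64 µg/mL for 2 h. DMSO-matched controls. MTS added for 4 h, absorbance at 490 nm. Viability expressed as % of DMSO-treated cells (mean of triplicate ± SD); one-way ANOVA with Dunnett's test, P < 0.05.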

Staphylococcus aureus [17] = experiment: Bactericidal activity against methicillin-resistant Staphylococcus aureus USA400 NRS123 clinical isolate assessed as disruption of bacterial membrane by measuring leakage of 260 nM absorbing material at 5 times MIC after 30 mins by spectrophotometric method; type: functional
Staphylococcus aureus [18] = experiment: Bactericidal activity against methicillin-resistant Staphylococcus aureus USA400 NRS123 clinical isolate assessed as disruption of bacterial membrane by measuring leakage of 280 nM absorbing material at 5 times MIC after 30 mins by spectrophotometric method; type: functional
Staphylococcus aureus [19] = experiment: Antibacterial activity against methicillin-resistant Staphylococcus aureus USA400 infected in Caenorhabditis elegans AU37 harboring (sek-1(km4);glp-4(bn2)I) mutant assessed as reduction in colony forming units at 10 ug/ml after 20 hrs by microscopic method relative to control; type: functional; set-up: scale not given: the % may be the effect or the level left
Outline: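 C. elegans AU37 L4/adult worms infected on MRSA USA400 lawn 6 h, washed in M9; 15-25 worms per well treated with 10 µg/mL in triplicate for 20 h, PBS negative control; worms lysed with silicon carbide, plated on TSA with 5 µg/mL nalidixic acid, 37 °C 18 h; CFU per worm, Student's t-test with Holm-Sidak correction.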

[20] = Apparent permeability across apical to basolateral side in human Caco2 cells at 10 uM after 2 hrs by LC-MS/MS method; type: ADME, cell-based; conditions: Caco-2
[21] = Apparent permeability across basolateral to apical side in human Caco2 cells at 10 uM after 2 hrs by LC-MS/MS method; type: ADME, cell-based; conditions: Caco-2
[22] = Efflux ratio of apparent permeability across basolateral to apical over apical to basolateral side in human Caco2 cells at 10 uM after 2 hrs by LC-MS/MS method; type: ADME, cell-based; conditions: Caco-2
[23] = Cmax in naive Sprague-Dawley rat at 50 mg/kg ,po administered via gavage by LC-MS/MS method; type: ADME, organism-based; set-up: dose 50 mg/kg, route oral; conditions: in vivo
Outline: (§3)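 Male naïve rats, three animals; single oral gavage dose in 5% ethanol, 45% PEG 400, 50% water. Blood drawn into EDTA-K2 tubes over 24 h post dose; plasma protein-precipitated with acetonitrile, parent quantified by LC/MS/MS.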

[24] = AUClast in naive Sprague-Dawley rat at 50 mg/kg ,po administered via gavage by LC-MS/MS method; type: ADME, organism-based; set-up: dose 50 mg/kg, time 0 - last, route oral; conditions: in vivo; outline: as §3
[25] = Total AUC in naive Sprague-Dawley rat at 50 mg/kg ,po administered via gavage by LC-MS/MS method; type: ADME, organism-based; set-up: dose 50 mg/kg, time AUCmax, route oral; conditions: in vivo; outline: as §3
[26] = Half life in naive Sprague-Dawley rat at 50 mg/kg ,po administered via gavage by LC-MS/MS method; type: ADME, organism-based; conditions: in vivo; outline: as §3
[27] = Mean residence time in naive Sprague-Dawley rat at 50 mg/kg ,po administered via gavage by LC-MS/MS method; type: ADME, organism-based; conditions: in vivo; outline: as §3
Staphylococcus aureus [28] = experiment: Antibacterial activity against methicillin-resistant Staphylococcus aureus USA400 NRS123 clinical isolate preincubated followed by bacterial subculturing for 2 weeks; type: functional
Staphylococcus aureus [29] = experiment: Antibacterial activity against methicillin-resistant Staphylococcus aureus USA200 NRS383 clinical isolate preincubated followed by bacterial subculturing for 2 weeks; type: functional
[30] = Terminal elimination rate constant in naive Sprague-Dawley rat at 50 mg/kg ,po administered via gavage by LC-MS/MS method; type: ADME, organism-based; conditions: in vivo, read-out: LZ (converted); outline: as §3
Staphylococcus aureus [31] = experiment: Bactericidal activity against methicillin-resistant Staphylococcus aureus USA400 infected in mouse J774 cells assessed as reduction in colony forming units at 16 ug/ml after 8 hrs by time kill assay relative to control; set-up: scale not given: the % may be the effect or the level left

SMILES: C/C(=N\NC(=N)N)c1ccc(NC(=O)Nc2ccc(OC3CCCCCC3)cc2)cc1
- MIC (Staphylococcus aureus [1]): 2 µg/mL (≈ 4.73 µM)
- MBC (Staphylococcus aureus [2]): 4 µg/mL (≈ 9.47 µM)
- MIC (Staphylococcus aureus [3]): 4 µg/mL (≈ 9.47 µM)
- MBC (Staphylococcus aureus [4]): 4 µg/mL (≈ 9.47 µM)
- MIC (Staphylococcus aureus [5]): 2 µg/mL (≈ 4.73 µM)
- MIC (Staphylococcus aureus [6]): 2 µg/mL (≈ 4.73 µM)
- MBC (Staphylococcus aureus [7]): 4 µg/mL (≈ 9.47 µM)
- MIC (Staphylococcus aureus [8]): 2 µg/mL (≈ 4.73 µM)
- MBC (Staphylococcus aureus [9]): 4 µg/mL (≈ 9.47 µM)
- MBC (Staphylococcus aureus [10]): 4 µg/mL (≈ 9.47 µM)
- MIC (Staphylococcus aureus [11]): 8 µg/mL (≈ 18.9 µM)
- MBC (Staphylococcus aureus [12]): 8 µg/mL (≈ 18.9 µM)
- microsomal CLint [13]: 33.9 µL/min/mg
- half-life [14]: 1.14 h
- half-life [15]: 0.897 h
- Time (Staphylococcus aureus [16]): <=4 hr
- Activity (HaCaT): Non-Toxic
- Activity (Staphylococcus aureus [17]): inactive
- Activity (Staphylococcus aureus [18]): inactive
- Activity (Staphylococcus aureus [19]): >50%
- Papp A→B at 2 h, 10 µM [20]: 0.039 ×10⁻⁶ cm/s
- Papp B→A at 2 h, 10 µM [21]: 51.9 ×10⁻⁶ cm/s
- efflux ratio at 2 h, 10 µM [22]: > 1000
- Cmax [23]: 16.3 ng/mL
- AUC(0-t) [24]: 218 ng·h/mL
- AUC [25]: 384 ng·h/mL
- half-life [26]: 16 h
- MRT [27]: 28.4 h
- Activity (Staphylococcus aureus [28]): Active
- Activity (Staphylococcus aureus [29]): Active
- k el [30]: 1.25e-05 s⁻¹
- Activity (Staphylococcus aureus [31]): 35.7%
